Results: ChEMBL document CHEMBL4038284, “Synthesis of novel quinoline-based 4,5-dihydro-1H-pyrazoles as potential anticancer, antifungal, antibacterial and antiprotozoal agents” (Eur J Med Chem, 2017)
The source made the active and inactive calls. The calls are words filed in the database; no cut-off is given here.

Tests used:
HT-29 = assay: Growth inhibition of human HT-29 cells incubated for 48 hrs by sulforhodamine B assay; format: functional; settings: HT-29, 48 h
Method in brief: (§1)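 Five-dose NCI SRB assay at 100, 10, 1.0, 0.1 and 0.01 μM for 48 h at 37 °C, 5% CO2. Medium was RPMI-1640 with 5% FBS and 2 mM glutamine. Time-zero plates were TCA-fixed at compound addition, A515 read after SRB staining. GI50 was solved from [(Ti−Tz)/(C−Tz)]×100 = 50. Values beyond the tested range are given as > or <.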

UO-31 = assay: Growth inhibition of human UO31 cells incubated for 48 hrs by sulforhodamine B assay; format: functional; settings: UO-31, 48 h
Method in brief: (§2)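 NCI-60 panel cells grown in RPMI-1640 with 5% FBS and 2 mM L-glutamine, preincubated 24 h at 37 °C/5% CO2. Time-zero plates were TCA-fixed at compound addition. DMSO stocks were diluted in medium and tested at five final concentrations (100, 10, 1.0, 0.1, 0.01 µM) for 48 h. Cells were TCA-fixed, stained with SRB and read at 515 nm. GI50 = 50% lower net protein increase versus control.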

MCF7 = assay: Growth inhibition of human MCF7 cells incubated for 48 hrs by sulforhodamine B assay; format: functional; settings: MCF7, 48 h; for CC50: read-out: LC50 (the source's name)
Method in brief: (§3)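 NCI 60-line screen. Cells in RPMI-1640 with 5% FBS and 2 mM L-glutamine, preincubated 24 h, then time-zero plates TCA-fixed. Compounds from DMSO stocks given at five final concentrations (100, 10, 1.0, 0.1, 0.01 µM) for 48 h at 37 °C, 5% CO2. Cells fixed with 10% TCA, SRB-stained, read at 515 nm. GI50 is the concentration giving 50% lower net protein increase versus control.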

Malme-3M = assay: Growth inhibition of human MALME-3M cells incubated for 48 hrs by sulforhodamine B assay; format: functional; settings: for CC50: read-out: LC50 (the source's name); method in brief: as §1
K562 = assay: Growth inhibition of human K562 cells incubated for 48 hrs by sulforhodamine B assay; format: functional; settings: K562, 48 h; for CC50: read-out: LC50 (the source's name); method in brief: as §3
A549 = assay: Growth inhibition of human A549/ATCC cells incubated for 48 hrs by sulforhodamine B assay; format: functional; settings: A549, 48 h; method in brief: as §3
OVCAR-8 = assay: Growth inhibition of human OVCAR8 cells incubated for 48 hrs by sulforhodamine B assay; format: functional; settings: OVCAR-8, 48 h; method in brief: as §1
NCI-H460 = assay: Growth inhibition of human NCI-H460 cells incubated for 48 hrs by sulforhodamine B assay; format: functional; settings: NCI-H460, 48 h; for CC50: read-out: LC50 (the source's name); method in brief: as §1
MOLT-4 = assay: Growth inhibition of human MOLT4 cells incubated for 48 hrs by sulforhodamine B assay; format: functional; settings: MOLT-4, 48 h; for CC50: read-out: LC50 (the source's name); method in brief: as §3
TK-10 = assay: Growth inhibition of human TK10 cells incubated for 48 hrs by sulforhodamine B assay; format: functional; settings: TK-10, 48 h; for CC50: read-out: LC50 (the source's name); method in brief: as §3
SK-MEL-28 = assay: Growth inhibition of human SK-MEL-28 cells incubated for 48 hrs by sulforhodamine B assay; format: functional; settings: SK-MEL-28, 48 h; for CC50: read-out: LC50 (the source's name); method in brief: as §2
SW-620 = assay: Growth inhibition of human SW620 cells incubated for 48 hrs by sulforhodamine B assay; format: functional; settings: SW-620, 48 h; for CC50: read-out: LC50 (the source's name); method in brief: as §2
Candida albicans = assay: Growth inhibition of Candida albicans ATCC 10231 at 3.4 ug/ml incubated for 48 hrs under dark condition by broth microdilution method relative to control; format: functional; settings: ATCC 10231, 48 h, read-out: GI
MDA-MB-435 = assay: Growth inhibition of human MDA-MB-435 cells incubated for 48 hrs by sulforhodamine B assay; format: functional; settings: MDA-MB-435, 48 h; for CC50: read-out: LC50 (the source's name); method in brief: as §1
SNB-19 = assay: Growth inhibition of human SNB19 cells incubated for 48 hrs by sulforhodamine B assay; format: functional; settings: SNB-19, 48 h; for CC50: read-out: LC50 (the source's name); method in brief: as §2
OVCAR-4 = assay: Growth inhibition of human OVCAR4 cells incubated for 48 hrs by sulforhodamine B assay; format: functional; settings: OVCAR-4, 48 h; method in brief: as §1
COLO 205 = assay: Growth inhibition of human COLO205 cells incubated for 48 hrs by sulforhodamine B assay; format: functional; settings: COLO 205, 48 h; for CC50: read-out: LC50 (the source's name)
Method in brief: (§4)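 NCI five-dose SRB assay (100, 10, 1.0, 0.1, 0.01 µM) with 48 h exposure in RPMI-1640 with 5% FBS and 2 mM L-glutamine. Cells fixed with TCA and stained with SRB, read at 515 nm. GI50 is the concentration where [(Ti−Tz)/(C−Tz)]×100 = 50.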

HL-60(TB) = assay: Growth inhibition of human HL-60(TB) cells incubated for 48 hrs by sulforhodamine B assay; format: functional; settings: HL-60, 48 h; for CC50: read-out: LC50 (the source's name); method in brief: as §3
T47D = assay: Growth inhibition of human T47D cells incubated for 48 hrs by sulforhodamine B assay; format: functional; settings: for CC50: read-out: LC50 (the source's name); method in brief: as §2
Staphylococcus aureus = assay: Antibacterial activity against vancomycin-intermediate Staphylococcus aureus after 24 hrs by resazurin dye based microdilution assay; format: functional
Method in brief: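 MIC taken as the lowest concentration giving visible inhibition and/or by resazurin (1 mg/mL). Gentamicin was the control. Run in duplicate, repeated at least three times.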

Cryptococcus neoformans = assay: Growth inhibition of Cryptococcus neoformans ATCC 32264 at 3.4 ug/ml incubated for 48 hrs under dark condition by broth microdilution method relative to control; format: functional; settings: ATCC 32264, 48 h, read-out: GI
NCI/ADR-RES = assay: Growth inhibition of human NCI/ADR-RES cells incubated for 48 hrs by sulforhodamine B assay; format: functional; settings: for CC50: read-out: LC50 (the source's name); method in brief: as §3
786-0 = assay: Growth inhibition of human 786-0 cells incubated for 48 hrs by sulforhodamine B assay; format: functional; settings: 786-0, 48 h; method in brief: as §4
OVCAR-5 = assay: Growth inhibition of human OVCAR5 cells incubated for 48 hrs by sulforhodamine B assay; format: functional; settings: OVCAR-5, 48 h; for CC50: read-out: LC50 (the source's name); method in brief: as §3
LOX IMVI = assay: Growth inhibition of human LOXIMVI cells at 10 uM incubated for 48 hrs by sulforhodamine B assay; format: functional, cell-based
Method in brief: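 NCI 60-line panel, single 10 μM dose. Cells were grown in RPMI-1640 with 5% FBS and 2 mM L-glutamine and pre-incubated 24 h before compound addition (DMSO stock). Exposure was 48 h at 37 °C, 5% CO2. Cells were fixed with cold TCA (10% final), stained with 0.4% SRB, bound dye dissolved in 10 mM Tris base, A515 read. Growth was taken relative to time-zero and untreated control plates.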

RXF 393 = assay: Growth inhibition of human RXF393 cells incubated for 48 hrs by sulforhodamine B assay; format: functional; settings: RXF 393, 48 h; for CC50: read-out: LC50 (the source's name); method in brief: as §1
HCT-116 = assay: Growth inhibition of human HCT116 cells incubated for 48 hrs by sulforhodamine B assay; format: functional; settings: HCT-116, 48 h; method in brief: as §4
[1] = read-out: LC50 (the source's name)

Work on `O=CN1N=C(c2ccc(Cl)cc2)CC1c1cccc(Nc2ccnc3cc(Cl)ccc23)c1` (stereo not drawn) yielded a GI50 (HT-29) of 1.28 µM, an LC50 (HT-29) of 56.4 µM and a GI50 (UO-31) of 1.7 µM. The CC50 (UO-31; [1]) was > 100 µM, the GI50 (MCF7) was 0.87 µM and the CC50 (MCF7) was > 100 µM. It also gave a GI50 (Malme-3M) of 1.27 µM, a CC50 (Malme-3M) of 76.6 µM and a GI50 (K562) of 0.39 µM. The CC50 (K562) was > 100 µM, the GI50 (A549) was 2.03 µM and the LC50 (concentration giving 50% net cell kill) (A549) was > 100 µM. For the same compound, the GI50 (OVCAR-8) was 1.92 µM, the LC50 (concentration causing 50% net cell kill) (OVCAR-8) was > 100 µM and the GI50 (NCI-H460) was 1.86 µM. For the same compound, the CC50 (NCI-H460) was > 100 µM, the GI50 (MOLT-4) was 1.13 µM and the CC50 (MOLT-4) was > 100 µM. The GI50 (TK-10) was 2.34 µM, the CC50 (TK-10) was > 100 µM and the GI50 (SK-MEL-28) was 3.15 µM. For the same compound, the CC50 (SK-MEL-28) was > 100 µM, the GI50 (SW-620) was 1.61 µM and the CC50 (SW-620) was > 100 µM. For the same compound, the inhibition of growth at 3.4 µg/mL (Candida albicans) was 9.81%, the GI50 (MDA-MB-435) was 0.38 µM and the CC50 (MDA-MB-435) was > 100 µM. The GI50 (SNB-19) was 4.19 µM, the CC50 (SNB-19) was > 100 µM and the GI50 (OVCAR-4) was 0.64 µM. For the same compound, the CC50 (OVCAR-4; [1]) was 79.8 µM, the GI50 (COLO 205) was 1.43 µM and the CC50 (COLO 205) was 21.4 µM. For the same compound, the GI50 (HL-60(TB)) was 1.27 µM, the CC50 (HL-60(TB)) was > 100 µM and the GI50 (T47D) was 0.82 µM. For the same compound, the CC50 (T47D) was > 100 µM, the MIC (Staphylococcus aureus) was > 1000 mg/L and the inhibition of growth at 3.4 µg/mL (Cryptococcus neoformans) was 37.7%. For the same compound, the GI50 (NCI/ADR-RES) was 0.78 µM, the CC50 (NCI/ADR-RES) was > 100 µM and the GI50 (786-0) was 2.96 µM. For the same compound, the LC50 (786-0) was 62.7 µM, the GI50 (OVCAR-5) was 9.42 µM and the CC50 (OVCAR-5) was > 100 µM. For the same compound, the “growth inhibition (GI)” value (LOX IMVI) was “Active”, the GI50 (RXF 393) was 1.4 µM and the CC50 (RXF 393) was > 100 µM. The GI50 (HCT-116) was 1.2 µM and the LC50 (concentration killing 50% of cells) (HCT-116) was 17.2 µM.

With `COc1ccc(C(=O)/C=C/c2cccc(Nc3ccnc4cc(Cl)ccc34)c2)cc1` the GI50 (HT-29) was 1.64 µM, the LC50 (HT-29) was > 100 µM and the GI50 (UO-31) was 1.03 µM. For the same compound, the GI50 (MCF7) was 1.82 µM, the CC50 (MCF7) was > 100 µM and the GI50 (Malme-3M) was 1.79 µM. The CC50 (Malme-3M) was > 100 µM, the GI50 (K562) was 1.64 µM and the CC50 (K562) was 83.8 µM. The GI50 (A549) was 2.78 µM, the LC50 (concentration giving 50% net cell kill) (A549) was > 100 µM and the GI50 (OVCAR-8) was 2.26 µM. For the same compound, the LC50 (concentration causing 50% net cell kill) (OVCAR-8) was > 100 µM, the GI50 (NCI-H460) was 2.23 µM and the CC50 (NCI-H460) was > 100 µM. The GI50 (MOLT-4) was 2.9 µM, the CC50 (MOLT-4) was > 100 µM and the GI50 (TK-10) was 1.64 µM. For the same compound, the CC50 (TK-10) was > 100 µM, the GI50 (SK-MEL-28) was 1.87 µM and the CC50 (SK-MEL-28) was > 100 µM. For the same compound, the GI50 (SW-620) was 1.98 µM, the CC50 (SW-620) was > 100 µM and the inhibition of growth at 3.4 µg/mL (Candida albicans) was 5.88%. For the same compound, the GI50 (MDA-MB-435) was 2.13 µM, the CC50 (MDA-MB-435) was > 100 µM and the GI50 (SNB-19) was 2.26 µM. For the same compound, the CC50 (SNB-19) was > 100 µM, the GI50 (OVCAR-4) was 1 µM and the GI50 (COLO 205) was 3.85 µM. The CC50 (COLO 205) was > 100 µM, the GI50 (HL-60(TB)) was 2.98 µM and the CC50 (HL-60(TB)) was > 100 µM. For the same compound, the GI50 (T47D) was 0.66 µM, the CC50 (T47D) was > 100 µM and the MIC (Staphylococcus aureus) was > 1000 mg/L. For the same compound, the inhibition of growth at 3.4 µg/mL (Cryptococcus neoformans) was 0%, the GI50 (NCI/ADR-RES) was 1.16 µM and the CC50 (NCI/ADR-RES) was > 100 µM. It also gave a GI50 (786-0) of 1.48 µM, an LC50 (786-0) of 77.7 µM and a GI50 (OVCAR-5) of 2.6 µM. The CC50 (OVCAR-5) was > 100 µM, the “growth inhibition (GI)” value (LOX IMVI) was “Active” and the GI50 (RXF 393) was 1.82 µM. The CC50 (RXF 393) was > 100 µM, the GI50 (HCT-116) was 0.84 µM and the LC50 (concentration killing 50% of cells) (HCT-116) was > 100 µM.
